Test results as given in the M2OR odorant receptor database.

biological target: T1, OR5AC2 (Homo sapiens) (UniProt Q9NZP5); details: stereoisomer not certain
T1 sequence (whole entry): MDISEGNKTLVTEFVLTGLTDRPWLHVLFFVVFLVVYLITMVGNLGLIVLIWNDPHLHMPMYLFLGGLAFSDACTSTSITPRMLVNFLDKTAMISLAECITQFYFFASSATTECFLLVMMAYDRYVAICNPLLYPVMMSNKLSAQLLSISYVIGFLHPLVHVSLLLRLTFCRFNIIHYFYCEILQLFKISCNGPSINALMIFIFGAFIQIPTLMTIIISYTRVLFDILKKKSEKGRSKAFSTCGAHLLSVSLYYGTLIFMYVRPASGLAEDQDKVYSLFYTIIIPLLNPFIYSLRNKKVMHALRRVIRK
Summary of the method: (§1)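 Assay methods differ from source to source, frequently being transient luciferase assays in mammalian cell lines. For each receptor–molecule pair, the label responsive (active) applies when the original authors judged the measured signal statistically different from baseline, and non-responsive (inactive) applies otherwise.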

Question: `Cc1c([N+](=O)[O-])c(C)c([N+](=O)[O-])c(C(C)(C)C)c1[N+](=O)[O-]` was tested. Which “odorant receptor agonist call” value did it give?
Answer: inactive

Question: With `C=CCc1ccc(OC)cc1` as the molecule, how does the “odorant receptor agonist call” value read?
Answer: inactive

Question: With `C=CCOC(=O)Cc1ccccc1` as the molecule, how does the “odorant receptor agonist call” value read?
Answer: inactive

Question: For `O=Cc1ccccc1`, which “odorant receptor agonist call” value is on record?
Answer: inactive

Question: How did the “odorant receptor agonist call” value turn out when `O=CC=Cc1ccccc1` was run?
Answer: inactive

biological target: T2, OR5AN1 (Homo sapiens) (UniProt Q8NGI8); details: stereoisomer not certain
T2 sequence (whole entry): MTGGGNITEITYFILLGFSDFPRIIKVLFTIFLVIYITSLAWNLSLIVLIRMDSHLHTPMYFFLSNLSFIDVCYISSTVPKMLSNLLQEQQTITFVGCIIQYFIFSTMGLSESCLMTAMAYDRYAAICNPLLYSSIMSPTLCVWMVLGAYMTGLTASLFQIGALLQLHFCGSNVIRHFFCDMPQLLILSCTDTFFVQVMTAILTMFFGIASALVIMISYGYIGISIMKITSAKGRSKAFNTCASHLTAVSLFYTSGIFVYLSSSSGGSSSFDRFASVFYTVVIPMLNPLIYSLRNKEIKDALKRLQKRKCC
Summary of the method: as §1

Question: `Cc1c([N+](=O)[O-])c(C)c([N+](=O)[O-])c(C(C)(C)C)c1[N+](=O)[O-]` was tested. Which “odorant receptor agonist call” value did it give?
Answer: active

Question: For `CC(=O)c1cc2c(cc1C)C(C)(C)C(C)CC2(C)C` (centres undefined), which “odorant receptor agonist call” value is on record?
Answer: inactive

Question: `CC(=O)c1cc(C(C)(C)C)cc2c1CCC2(C)C` was tested. Which “odorant receptor agonist call” value did it give?
Answer: inactive

Question: `C=CCOC(=O)Cc1ccccc1` was tested. Which “odorant receptor agonist call” value did it give?
Answer: inactive

biological target: T3, OR5B17 (Homo sapiens) (UniProt Q8NGF7); details: stereoisomer not certain
T3 sequence (whole entry): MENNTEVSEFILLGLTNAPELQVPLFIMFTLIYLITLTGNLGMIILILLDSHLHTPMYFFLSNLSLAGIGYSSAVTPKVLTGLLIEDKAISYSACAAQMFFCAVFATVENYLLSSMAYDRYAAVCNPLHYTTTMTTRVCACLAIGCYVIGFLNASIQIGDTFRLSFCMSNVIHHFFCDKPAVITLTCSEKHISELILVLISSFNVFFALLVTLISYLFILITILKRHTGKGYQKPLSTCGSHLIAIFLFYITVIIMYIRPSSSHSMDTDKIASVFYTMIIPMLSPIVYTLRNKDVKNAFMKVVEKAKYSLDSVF
Summary of the method: as §1

Question: How did the “odorant receptor agonist call” value turn out when `Cc1c([N+](=O)[O-])c(C)c([N+](=O)[O-])c(C(C)(C)C)c1[N+](=O)[O-]` was run?
Answer: inactive

Question: With `C=CCc1ccc(OC)cc1` as the molecule, how does the “odorant receptor agonist call” value read?
Answer: inactive

Question: For `C=CCOC(=O)Cc1ccccc1`, which “odorant receptor agonist call” value is on record?
Answer: inactive

Question: How did the “odorant receptor agonist call” value turn out when `O=Cc1ccccc1` was run?
Answer: inactive

Question: Which “odorant receptor agonist call” value does the source give for `O=CC=Cc1ccccc1` here?
Answer: inactive
